Results on two substances are retold here after ChEMBL document CHEMBL1127616, “Synthesis, structural characterization, and antitumor properties of a novel class of large-ring platinum(II) chelate complexes incorporating the cis-1,4-diaminocyclohexane ligand in a unique locked boat conformation” (J Med Chem, 1994).

The subject of test [1] is L1210. Description: Tested for in vivo weight change against murine L1210 Pt-resistant leukemia at the dose of 6.0 mg/kg per injection. Conditions: Mus musculus. The class given is functional, organism-based. The procedure, abridged:
(§1)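 Leukemia life-span assays used CD2F1 (Balb/c × DBA/2F1) mice weighing 18–22 g. Cells were inoculated IP on day 0, and compounds in 0.9% saline were given IP, dosed by average cage weight. Weight change is the difference in mean group weight between the last and first treatment days.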

Test [2] has as its system Mus musculus. Kind of test: Tested for median life span against solid tumor P388 Pt-resistant leukemia at 5.0 mg/kg per injection. The class given is functional, organism-based. The method, boiled down: (§2)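 Murine leukemia life span assay in CD2F1 (Balb/c × DBA/2F1) mice, 18–22 g, randomized, with IP tumor cell inoculation on day 0. Depending on the model, the inoculum was 1 × 10^4 cells with IP dosing on days 3, 7 and 11, or 1 × 10^6 cells with IP dosing on days 1, 5 and 9. Drug was given in 0.9% saline, mg/kg per injection, by average cage weight. Read-outs were median day of death and %T/C. Mice alive 60 days after treatment counted as cured and were excluded.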

The test system of test [3] is L1210. Kind of test: Tested for the ratio of number of survivors / total number after 60 days at the dose of 4.0 mg/kg per injection against murine L1210 Pt-resistant leukemia in experiment 1. The class given is functional, organism-based. The conditions noted are these: Mus musculus. The method, boiled down:
(§3)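 CD2F1 (Balb/c × DBA/2F1) mice, 18–22 g, randomized and inoculated IP with counted leukemia cells on day 0, then re-randomized. Three IP treatments, dissolved in 0.9% saline and dosed on average cage weight, with dose in mg/kg per injection across a full toxic-to-ineffective range. Median life span and %T/C were recorded. Survivors at 60 days were counted as cured and excluded from %T/C.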

In test [4] the test system is L1210. Kind of test: Tested for in vitro growth inhibition against murine leukemia cell L1210DACH. The class given is functional, cell-based. Conditions: Mus musculus.
Test [5] has as its system P388. Kind of test: Tested for in vitro growth inhibition against murine leukemia cell P388S. The class given is functional, cell-based. The conditions noted are these: Mus musculus.
Test [6] deals with L1210. Description: Tested for median life span against solid tumor L1210 Pt-resistant leukemia at 6.0 mg/kg per injection. Format: functional, organism-based. The conditions noted are these: Mus musculus. The method, boiled down: (§4)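 CD2F1 mice weighing 18–22 g were inoculated IP with leukemia cells on day 0. Compounds in 0.9% saline were given IP in three injections, dosed by average cage weight, over a dose range from toxic to ineffective. Median life span was recorded, with cause of death assessed at necropsy and 60-day survivors counted as cured.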

Another test deals with M5076. Description: Tested for net cell kill tumor burden reduction during therapy at the dose 9.0 mg/kg in M5076 sarcoma. The class given is functional, organism-based. On the set-up: dose 9 mg/kg. The conditions noted are these: Mus musculus. The procedure, abridged:
(§5)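 Solid tumor growth delay assay; B16 melanoma and M5076 sarcoma were run in B6C3F1 (C57BL/6 × C3HF1) mice of 18–22 g. Tumor fragments were implanted SC on day 0, then drug in 0.9% saline was given IP on days 1, 5, 9 or days 3, 7, 11, mg/kg per injection. T − C is the difference in days for treated and control tumors to reach 750 mg. Net log cell kill is tumor burden reduction during therapy. Cured mice were excluded.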

Test [7] relates to L1210. Kind of test: Tested for in vivo weight change against murine L1210 leukemia at the dose of 10 mg/kg per injection in experiment 2. The class given is functional, organism-based. Conditions: Mus musculus. The procedure, abridged:
as §1

The test system of test [8] is L1210. Description: Tested for the ratio of treated and control against solid tumor murine L1210 leukemia 6.0 mg/kg per injection in experiment 1; T/C. The class given is functional, organism-based. Conditions: Mus musculus. The procedure, abridged:
as §2

Test [9] has as its system Mus musculus. Kind of test: Tested for median life span against solid tumor P388 leukemia at 10 mg/kg per injection. Format: functional, organism-based. The procedure, abridged: as §2
For test [10], the system named is Mus musculus. Kind of test: Tested for the ratio of treated and control tumor to reach 750 mg against murine solid tumor M5076 sarcoma 9.0 mg/kg per injection. The class given is functional, organism-based. The procedure, abridged:
as §5

For test [11], the system named is L1210. Description: Tested for in vitro growth inhibition against murine leukemia cell L1210S. The class given is functional, cell-based. The conditions noted are these: Mus musculus.
For test [12], the system named is Mus musculus. Kind of test: Tested for in vivo weight change against murine B16 melanoma at the dose of 9.0 mg/kg per injection. The class given is functional, organism-based. The method, boiled down:
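B6C3F1 (C57BL/6 × C3HF1) mice weighing 18–22 g received trocar tumor fragments SC on day 0. Compounds in 0.9% saline were given IP on a three-injection schedule, dosed by average cage weight. Weight change is the maximum treatment-related weight loss during the growth-delay assay.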

Test [13] deals with L1210. Description: Tested for in vivo weight change against murine L1210 leukemia at the dose of 6.0 mg/kg per injection in experiment 1. The conditions noted are these: Mus musculus. The class given is functional, organism-based. The procedure, abridged: as §1
Test [14] relates to L1210. Kind of test: Tested for median life span against solid tumor L1210 Pt-resistant leukemia at 5.0 mg/kg per injection in experiment 2. The conditions noted are these: Mus musculus. The class given is functional, organism-based. The procedure, abridged: as §4
The test system of test [15] is P388. Description: Tested for in vitro growth inhibition against murine leukemia cell P388Pt4. Format: functional, cell-based. Conditions: Mus musculus.
The subject of test [16] is L1210. Description: Tested for in vitro growth inhibition against murine leukemia cell L1210PtR4. Format: functional, cell-based. Conditions: Mus musculus.
Test [17] has as its system L1210. Description: Tested for the ratio of treated and control against solid tumor murine L1210 leukemia 10 mg/kg per injection in experiment 2; T/C. The class given is functional, organism-based. Conditions: Mus musculus. The method, boiled down:
as §2

The test system of test [18] is L1210. Kind of test: Tested for in vitro growth inhibition against murine leukemia cell L1210DDP5. The class given is functional, cell-based. The conditions noted are these: Mus musculus.
Test [19] relates to Mus musculus. Description: Tested for the ratio of number of survivors / total number after 60 days at the dose of 5.0 mg/kg per injection against murine leukemia P388. The class given is functional, organism-based. The procedure, abridged:
as §3

Test [20] concerns L1210. Kind of test: Tested for median life span against solid tumor L1210 leukemia at 4.0 mg/kg per injection in experiment 1. The class given is functional, organism-based. Conditions: Mus musculus. The procedure, abridged:
as §4

For test [21], the system named is Mus musculus. Kind of test: Tested for the ratio of treated and control against solid tumor murine P388 Pt-resistant leukemia 10 mg/kg per injection; T/C. Format: functional, organism-based. The procedure, abridged:
as §2

For test [22], the system named is L1210. Kind of test: Tested for the ratio of number of survivors / total number after 60 days at the dose of 10 mg/kg per injection against murine leukemia L1210 experiment 2. The class given is functional, organism-based. Conditions: Mus musculus. The method, boiled down: as §3
The subject of test [23] is L1210. Kind of test: Tested for in vivo weight change against murine L1210 leukemia at the dose of 4.0 mg/kg per injection in experiment 1. The class given is functional, organism-based. The conditions noted are these: Mus musculus. The method, boiled down: as §1
Test [24] deals with L1210. Kind of test: Tested for the ratio of number of survivors / total number after 60 days at the dose of 1.5 mg/kg per injection against murine leukemia L1210 experiment 1. The class given is functional, organism-based. The conditions noted are these: Mus musculus. The procedure, abridged:
as §3

The subject of test [25] is L1210. Kind of test: Tested for in vivo weight change against murine L1210 leukemia at the dose of 3.0 mg/kg per injection in experiment 1. The class given is functional, organism-based. Conditions: Mus musculus. The procedure, abridged:
as §1

Test [26] has as its system L1210. Kind of test: Tested for the ratio of number of survivors / total number after 60 days at the dose of 3.0 mg/kg per injection against murine L1210 Pt-resistant leukemia in experiment 1. Format: functional, organism-based. The conditions noted are these: Mus musculus. The procedure, abridged:
as §3

In test [27] the test system is L1210. Kind of test: Tested for median life span against solid tumor L1210 leukemia at 1.6 mg/kg per injection in experiment 2. The class given is functional, organism-based. Conditions: Mus musculus. The method, boiled down:
as §4

The test system of test [28] is Mus musculus. Description: Tested for in vivo weight change against murine P388 leukemia at the dose of 3.7 mg/kg per injection in experiment 2. Format: functional, organism-based. The procedure, abridged: as §1
Test [29] concerns Mus musculus. Kind of test: Tested for median life span against solid tumor P388 leukemia at 3.7 mg/kg per injection in experiment 2. The class given is functional, organism-based. The method, boiled down:
as §2

Test [30] relates to Mus musculus. Description: Tested for the ratio of treated and control against solid tumor murine P388 leukemia 2.3 mg/kg per injection in experiment 2; T/C. Format: functional, organism-based. The procedure, abridged:
as §2

The subject of test [31] is Mus musculus. Kind of test: Tested for in vivo weight change against murine colon carcinoma at the dose of 2.5 mg/kg per injection. Format: functional, organism-based.
The subject of test [32] is Mus musculus. Description: Tested for the ratio of number of survivors / total number after 60 days at the dose of 2.3 mg/kg per injection against murine leukemia P388 experiment 2. Format: functional, organism-based. The procedure, abridged: as §3
Test [33] concerns L1210. Description: Tested for the ratio of number of survivors / total number after 60 days at the dose of 1.5 mg/kg per injection against murine L1210 Pt-resistant leukemia in experiment 1. Format: functional, organism-based. The conditions noted are these: Mus musculus. The method, boiled down: as §3
The test system of test [34] is Mus musculus. Kind of test: Tested for median life span against solid tumor P388 Pt-resistant leukemia at 2.3 mg/kg per injection. Format: functional, organism-based. The procedure, abridged:
as §3

In test [35] the test system is L1210. Kind of test: Tested for the ratio of number of survivors / total number after 60 days at the dose of 1.6 mg/kg per injection against murine leukemia L1210 experiment 2. Format: functional, organism-based. The conditions noted are these: Mus musculus. The procedure, abridged: as §3

For CISPLATIN, the Weight change is -3.7 g with L1210 [1]; -3.3 g with L1210 [7]; -4.5 g in the test on Mus musculus [12]; -1.9 g in the test on L1210 [13]; 1 g with L1210 [23]. Moreover, the MLS with Mus musculus [2] is 19.3 days; in the test on L1210 [6], 12 days; in the test with Mus musculus [9] it was 9.5 days; in the test on L1210 [14], 11 days; in the test with L1210 [20], 19.5 days. Besides, the Survivors turned out to be 0 with L1210 [3], 0 with Mus musculus [19] and 1 in the test with L1210 [22]. The ID50 in the test with L1210 [4] stood at 0.52 µg/mL; in the test on P388 [5], 0.128 µg/mL; with L1210 [11], 0.375 µg/mL; with P388 [15], 10 µg/mL; in the test on L1210 [16] it was 7.84 µg/mL; in the test with L1210 [18], 4.11 µg/mL. In the test with M5076, this substance showed a Log net cell kill of 0.8. Moreover, the Ratio in the test with L1210 [8] is 175%; in the test on L1210 [17] it was 199%. In the test on Mus musculus [10], the T-C was 15.9 days. Moreover, the T/C (usually the ratio of treated to control) in the test on Mus musculus [21] came to 123%.

Consider [Pt(cis-1,4-dach)CL2], for which the 60-day survivors came out at 0 in the test on L1210 [24]; 2 in the test on L1210 [26]; 0 in the test with Mus musculus [32]; 0 in the test on L1210 [33]; 0 with L1210 [35]. Also, the Weight change with L1210 [25] is -4.8 g; in the test on Mus musculus [28], -6 g; with Mus musculus [31], -4.2 g. For the same substance, the ID50 worked out at 1.08 µg/mL in the test on L1210 [4]; 0.047 µg/mL in the test on P388 [5]; 0.248 µg/mL in the test with L1210 [11]; 1.43 µg/mL in the test on P388 [15]; 1.21 µg/mL in the test on L1210 [16]; 0.663 µg/mL in the test with L1210 [18]. Further, the results for the MLS in the test with L1210 [27] and in the test on Mus musculus [29] were 21.3 days and 26 days, respectively. Moreover, the T/C in the test with Mus musculus [30] amounted to 225%. Besides, in the test with Mus musculus [34], the Survivors worked out at 21 days.
